Source: ChEMBL document CHEMBL2331220, “Benzimidazole clubbed with triazolo-thiadiazoles and triazolo-thiadiazines: new anticancer agents” (2013)

Experiments:
Assay type in all cases: functional
NCI-H460 = assay: Cytotoxicity against human NCI-H460 cells after 48 hrs by SRB assay; details: NCI-H460, 48 h
Outline: (§1)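 NCI 60-line five-dose screen. Cells were preincubated 24 h at 37 °C under 5% CO2 and 100% humidity, and time-zero plates were TCA-fixed when compound was added. Five 10-fold concentrations (0.01–100) were tested for 48 h. Cells were fixed with cold TCA (final 10%, 60 min, 4 °C), stained with 0.4% SRB for 10 min, and read at 515 nm. GI50, TGI and LC50 came from growth-percentage formulas, with out-of-range values given as > or <.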

NCI-H522 = assay: Cytotoxicity against human NCI-H522 cells after 48 hrs by SRB assay; details: NCI-H522, 48 h; outline: as §1
HCT-15 = assay: Cytotoxicity against human HCT15 cells after 48 hrs by SRB assay; details: HCT-15, 48 h; outline: as §1
OVCAR-5 = assay: Cytotoxicity against human OVCAR5 cells after 48 hrs by SRB assay; details: OVCAR-5, 48 h; outline: as §1
MOLT-4 = assay: Cytotoxicity against human MOLT4 cells after 48 hrs by SRB assay; details: MOLT-4, 48 h; outline: as §1
NCI-H322M = assay: Cytotoxicity against human NCI-H322M cells after 48 hrs by SRB assay; outline: as §1
[1] = read-out: LC50 (the source's name)
[2] = read-out: pLC50 (the source's name) (converted)

Q: How did the GI50 (NCI-H460; read-out: GI50) turn out when `O=C(CCc1nnc2sc(-c3ccc(Cl)cc3Cl)nn12)c1nc2ccccc2[nH]1` was run?
A: 766 nM

Q: And the CC50 (NCI-H460; [1])?
A: 5210 nM

Q: And the TGI (NCI-H460; read-out: TGI)?
A: 2170 nM

Q: And the GI50 (NCI-H460; read-out: pGI50 (converted))?
A: 759 nM

Q: What about the CC50 (NCI-H460; [2]) of the same compound?
A: 5250 nM

Q: What about the TGI (NCI-H460; read-out: pTGI (converted)) of the same compound?
A: 2190 nM

Q: What about the GI50 (NCI-H522; read-out: GI50) of the same compound?
A: 1280 nM

Q: What about the CC50 (NCI-H522; [1]) of the same compound?
A: 6820 nM

Q: And the TGI (NCI-H522; read-out: TGI)?
A: 2960 nM

Q: What about the GI50 (NCI-H522; read-out: pGI50 (converted)) of the same compound?
A: 1290 nM

Q: What about the CC50 (NCI-H522; [2]) of the same compound?
A: 6760 nM

Q: What about the TGI (NCI-H522; read-out: pTGI (converted)) of the same compound?
A: 2950 nM

Q: What about the GI50 (HCT-15; read-out: GI50) of the same compound?
A: 489 nM

Q: What about the TGI (HCT-15; read-out: TGI) of the same compound?
A: 2210 nM

Q: What about the GI50 (HCT-15; read-out: pGI50 (converted)) of the same compound?
A: 490 nM

Q: What about the TGI (HCT-15; read-out: pTGI (converted)) of the same compound?
A: 2240 nM

Q: What about the GI50 (OVCAR-5; read-out: GI50) of the same compound?
A: 1880 nM

Q: And the CC50 (OVCAR-5; [1])?
A: 8390 nM

Q: And the TGI (OVCAR-5; read-out: TGI)?
A: 3980 nM

Q: And the GI50 (OVCAR-5; read-out: pGI50 (converted))?
A: 1910 nM

Q: And the CC50 (OVCAR-5; [2])?
A: 8320 nM

Q: And the TGI (OVCAR-5; read-out: pTGI (converted))?
A: 3980 nM

Q: And the GI50 (MOLT-4; read-out: GI50)?
A: 282 nM

Q: And the CC50 (MOLT-4; [1])?
A: > 100000 nM

Q: What about the TGI (MOLT-4; read-out: TGI) of the same compound?
A: > 100000 nM

Q: And the GI50 (MOLT-4; read-out: pGI50 (converted))?
A: 282 nM

Q: What about the CC50 (MOLT-4; [2]) of the same compound?
A: > 100000 nM

Q: What about the TGI (MOLT-4; read-out: pTGI) of the same compound?
A: > 100000 nM

Q: And the GI50 (NCI-H322M; read-out: GI50)?
A: 1760 nM

Q: What about the CC50 (NCI-H322M; [1]) of the same compound?
A: 7940 nM

Q: And the TGI (NCI-H322M; read-out: TGI)?
A: 3740 nM

Q: What about the GI50 (NCI-H322M; read-out: pGI50 (converted)) of the same compound?
A: 1780 nM

Q: And the CC50 (NCI-H322M; [2])?
A: 7940 nM

Q: And the TGI (NCI-H322M; read-out: pTGI (converted))?
A: 3720 nM
